Published values collected from several papers.
Compare with care: the assays were run in different laboratories.
PPO3: PPO3 (Agaricus bisporus, UniProt C7FF04)
HTR2A: 5-hydroxytryptamine receptor 2A (HTR2A, Homo sapiens, UniProt P28223)

| SMILES | target | test | conditions | inhibition [%] |
| --- | --- | --- | --- | --- |
| COc1cc(/C=C/C(=O)O)ccc1OCc1cn(CC(=O)NCCc2ccccc2)nn1 | PPO3 | enzyme activity, inhibitor | 40 µM | 10.4 |
| CN1CCC[C@H]1c1cccnc1 | Neuronal acetylcholine receptor; alpha4/beta2 (Rattus norvegicus, UniProt P09483+P12390) | ligand displacement, radioligand | 50 µM | 97.6 |
| COc1cc(/C=C/C(=O)O)ccc1OCc1cn(CC(=O)Nc2cccc(Cl)c2)nn1 | PPO3 | enzyme activity, inhibitor | 40 µM | 11.4 |
| COc1cc2cc3c4c(cc(OC)c(OC)c4c2cc1OC)CCN3C | HTR2A | ligand displacement, radioligand | 10 µM | 10 |
| CC(C)CC(=O)OC[C@H]1O[C@@](C#N)(c2ccc3c(N)ncnn23)[C@H](O)[C@@H]1O | HTR2A | cell-free assay | 20 µM | 5 |
| COc1cc2c(cc1OC)-c1c(OC)c(OC)cc3c1[C@H](C2)N(C)CC3 | HTR2A | ligand displacement, radioligand | 10 µM | 65 |
| COc1cc(/C=C/C(=O)O)ccc1OCc1cn(CC(=O)Nc2ccccc2[N+](=O)[O-])nn1 | PPO3 | enzyme activity, inhibitor | 40 µM | 11.5 |
| c1cncc([C@@H]2CCCN2)c1 | HTR2A | ligand displacement | 50 µM | -7.27 |
| CCOC(=O)Cc1c2c3c(cc(OC)c(OC)c3c3cc(OC)c(OC)cc13)CCN2C | HTR2A | ligand displacement, radioligand | 10 µM | 17 |
